Active and inactive are the calls of the source.
Assays:
[1] = target: T1, Histone acetyltransferase RTT109 (Saccharomyces cerevisiae (strain ATCC 204508 / S288c) (Baker's yeast)) (UniProt Q07794); assay: Inhibition of Vps75-stimulated recombinant Saccharomyces cerevisiae histone acetyltransferase Rtt109 assessed as H3K56 acetylated product at […] after 45 mins by Slot bolt inhibiton assay
T1 sequence (whole entry): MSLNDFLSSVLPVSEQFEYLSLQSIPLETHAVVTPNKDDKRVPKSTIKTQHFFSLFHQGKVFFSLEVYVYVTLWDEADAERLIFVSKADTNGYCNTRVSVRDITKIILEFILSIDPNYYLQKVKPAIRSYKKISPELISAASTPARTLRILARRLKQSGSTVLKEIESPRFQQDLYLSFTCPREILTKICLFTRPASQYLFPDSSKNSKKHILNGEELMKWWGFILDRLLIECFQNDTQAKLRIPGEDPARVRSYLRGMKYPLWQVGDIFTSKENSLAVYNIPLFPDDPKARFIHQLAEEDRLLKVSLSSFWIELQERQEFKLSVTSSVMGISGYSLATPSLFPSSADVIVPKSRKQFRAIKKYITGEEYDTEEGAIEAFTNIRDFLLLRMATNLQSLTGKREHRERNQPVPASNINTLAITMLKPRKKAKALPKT

[2] = target: T1, Histone acetyltransferase RTT109 (Saccharomyces cerevisiae (strain ATCC 204508 / S288c) (Baker's yeast)); assay: Inhibition of Vps75-stimulated recombinant Saccharomyces cerevisiae histone acetyltransferase Rtt109 assessed as H3K27 acetylated product at […] after 45 mins by Slot bolt inhibiton assay
[3] = Fluorescence quenching assessed as fluorescence signal reduction at 10 uM after 10 mins; assay type: physicochemical
Outline: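 CPM (20 μM final) and CoA (5 μM final) reacted to completion in assay buffer (stable plateau, usually ~5 min); adduct solution added to wells preplated with compound; shaken 5 min, equilibrated 5 min at room temperature; fluorescence intensity read as percent signal reduction versus DMSO controls. Flagged as quencher at >20% signal reduction at 10 μM final compound.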

[4] = Fluorescence quenching in HTS buffer assessed as fluorescence signal reduction at 10 uM after 10 mins; assay type: physicochemical
[5] = Fluorescence quenching in HTS buffer with […] CoA assessed as fluorescence signal reduction at 10 uM after 10 mins; assay type: physicochemical
[6] = Fluorescence quenching in HTS buffer with 20 uM 7-diethylamino-3-(4'-maleimidyl-phenyl)-4-methylcoumarin assessed as fluorescence signal reduction at 10 uM after 10 mins; assay type: physicochemical

c1ccc(C[n+]2sc(Nc3ccccc3)nc2-c2ccccc2)cc1
Activity [1]: Active
Activity [2]: Active

O=C(O)c1ccc(S(=O)(=O)Nc2cc(Br)c(O)c3ccccc23)cc1
Activity [1]: Active
Activity [2]: Active
Activity [3]: Not Active
Activity [4]: Not Active
Activity [5]: Not Active
Activity [6]: Not Active

O=S(=O)(Nc1cc(Sc2ccccc2)c(O)c2ccccc12)c1ccccc1
Activity [1]: Active
Activity [2]: Active
Activity [3]: Not Active
Activity [4]: Not Active
Activity [5]: Not Active
Activity [6]: Not Active

O=[N+]([O-])c1cc(Br)c2nsnc2c1Sc1nnnn1C1CCCCC1
Activity [1]: Active
Activity [2]: Active
Activity [3]: Not Active
Activity [4]: Not Active
Activity [5]: Not Active
Activity [6]: Not Active

O=[N+]([O-])c1ccc(Sc2cccc(Cl)c2)c2nonc12
Activity [1]: Active
Activity [2]: Active

Cc1ccc(-c2nc(Nc3ccccc3)s[n+]2CS(=O)(=O)c2ccccc2)cc1.[Cl-]
Activity [1]: Active
Activity [2]: Active
Activity [3]: Not Active
Activity [4]: Not Active
Activity [5]: Not Active
Activity [6]: Not Active

O=C1C=CC(=O)N1c1ccc(Cl)cc1
Activity [1]: Active
Activity [2]: Active
Activity [3]: Not Active
Activity [4]: Not Active
Activity [5]: Not Active
Activity [6]: Not Active

Cn1c(Sc2ccc([N+](=O)[O-])c3nonc23)nnc1-c1ccccc1
Activity [1]: Active
Activity [2]: Active
Activity [3]: Not Active
Activity [4]: Not Active
Activity [5]: Not Active
Activity [6]: Not Active

Cc1ccc(S(=O)(=O)C2=CS(=O)(=O)c3ccccc32)cc1
Activity [1]: Active
Activity [2]: Active
Activity [3]: Not Active
Activity [4]: Not Active
Activity [5]: Not Active
Activity [6]: Not Active

CSc1nsc(SC2=CS(=O)(=O)c3ccccc32)n1
Activity [1]: Active
Activity [2]: Active
Activity [3]: Not Active
Activity [4]: Not Active
Activity [5]: Not Active
Activity [6]: Not Active

O=C1CC(Sc2nnnn2-c2ccccc2)C(=O)N1c1ccc([N+](=O)[O-])cc1 (stereo unspecified)
Activity [1]: Active
Activity [2]: Active
Activity [3]: Not Active
Activity [4]: Not Active
Activity [5]: Not Active
Activity [6]: Not Active

O=S1(=O)C=C(Sc2nn(-c3ccccc3)c(=S)s2)c2ccccc21
Activity [1]: Active
Activity [2]: Active
Activity [3]: Not Active
Activity [4]: Not Active
Activity [5]: Not Active
Activity [6]: Not Active

O=S(=O)(Nc1cc(Br)c(O)c2ccccc12)c1ccc2ccccc2c1
Activity [1]: Active
Activity [2]: inactive
Activity [3]: Not Active
Activity [4]: Not Active
Activity [5]: Not Active
Activity [6]: Not Active

[Br-].c1ccc(Nc2nc(-c3ccccc3)[n+](-c3ccccc3)s2)cc1
Activity [1]: Active
Activity [2]: Active
Activity [3]: Not Active
Activity [4]: Not Active
Activity [5]: Not Active
Activity [6]: Not Active

CCOc1ccc(Nc2nc(-c3ccc(C)cc3)[n+](Cc3ccc([N+](=O)[O-])cc3)s2)cc1.[Br-]
Activity [1]: Active
Activity [2]: Active
Activity [3]: Not Active
Activity [4]: Not Active
Activity [5]: Not Active
Activity [6]: Not Active

[O-][Cl+3]([O-])([O-])[O-].c1ccc(C[n+]2sc(N(c3ccccc3)c3ccccc3)nc2-c2ccccc2)cc1
Activity [1]: Active
Activity [2]: Active
Activity [3]: Not Active
Activity [4]: Not Active
Activity [5]: Not Active
Activity [6]: Not Active

COc1cc(-c2nnc(SC3=CS(=O)(=O)c4ccccc43)o2)cc(OC)c1OC
Activity [1]: Active
Activity [2]: Active
Activity [3]: Not Active
Activity [4]: Not Active
Activity [5]: Not Active
Activity [6]: Not Active

COc1ccc(-c2nc(N)s[n+]2-c2ccccc2)cc1.[Cl-]
Activity [1]: Active
Activity [2]: Active
Activity [3]: Not Active
Activity [4]: Not Active
Activity [5]: Not Active
Activity [6]: Not Active

Cc1occc1-c1nnc(SC2=CS(=O)(=O)c3ccccc32)o1
Activity [1]: Active
Activity [2]: Active
Activity [3]: Not Active
Activity [4]: Not Active
Activity [5]: Not Active
Activity [6]: Not Active

Cc1nnc(SC2CC(=O)N(c3ccc(Br)cc3)C2=O)s1 (stereo unspecified)
Activity [1]: Active
Activity [2]: Active
Activity [3]: Not Active
Activity [4]: Not Active
Activity [5]: Not Active
Activity [6]: Not Active

O=C1CC(Sc2nnc(-c3ccccc3O)o2)C(=O)N1c1ccccc1 (stereo unspecified)
Activity [1]: Active
Activity [2]: Active
Activity [3]: Not Active
Activity [4]: Not Active
Activity [5]: Not Active
Activity [6]: Not Active

Cc1cc(C)c(S(=O)(=O)Nc2cc(Br)c(O)c3ccccc23)c(C)c1
Activity [1]: Active
Activity [2]: Active
Activity [3]: Not Active
Activity [4]: Not Active
Activity [5]: Not Active
Activity [6]: Not Active

O=S(=O)(C[n+]1sc(Nc2ccc(Cl)cc2Cl)nc1-c1ccccc1)c1ccccc1.[Cl-]
Activity [1]: Active
Activity [2]: Active
Activity [3]: Not Active
Activity [4]: Not Active
Activity [5]: Not Active
Activity [6]: Not Active

Cc1ccc(-c2nc(N(c3ccccc3)c3ccccc3)s[n+]2CS(=O)(=O)c2ccccc2)cc1.[O-][Cl+3]([O-])([O-])[O-]
Activity [1]: inactive
Activity [2]: inactive
Activity [3]: Not Active
Activity [4]: Not Active
Activity [5]: Not Active
Activity [6]: Not Active

O=c1[nH]c(Sc2c([N+](=O)[O-])cc(Br)c3nsnc23)nc2ccccc12
Activity [1]: Active
Activity [2]: Active
Activity [3]: Not Active
Activity [4]: Not Active
Activity [5]: Not Active
Activity [6]: Not Active

COc1ccc(Nc2nc(-c3ccc(C)cc3)[n+](Cc3ccccc3)s2)cc1.[Cl-]
Activity [1]: Active
Activity [2]: Active
Activity [3]: Not Active
Activity [4]: Not Active
Activity [5]: Not Active
Activity [6]: Not Active

CCC(=O)OCCNc1cc(Sc2nnc(-c3ccccc3)s2)c2nonc2c1[N+](=O)[O-]
Activity [1]: Active
Activity [2]: Active
Activity [3]: Not Active
Activity [4]: Not Active
Activity [5]: Not Active
Activity [6]: Not Active

CC(C)c1ccc(S(=O)(=O)Nc2ccc(O)c(Br)c2)cc1
Activity [1]: inactive
Activity [2]: inactive
Activity [3]: Not Active
Activity [4]: Not Active
Activity [5]: Not Active
Activity [6]: Not Active

O=S(=O)(Nc1ccc(O)c(Br)c1)c1ccc(Cl)cc1
Activity [1]: inactive
Activity [2]: inactive
Activity [3]: Not Active
Activity [4]: Not Active
Activity [5]: Not Active
Activity [6]: Not Active

Cc1ccc(S(=O)(=O)C[n+]2sc(N(c3ccccc3)c3ccccc3)nc2-c2ccccc2)cc1
Activity [1]: inactive
Activity [2]: inactive

Cc1ccc(-c2nnc(SC3CC(=O)N(c4ccc(Oc5ccccc5)cc4)C3=O)[nH]2)cc1 (stereo unspecified)
Activity [1]: Active
Activity [2]: Active
Activity [3]: Not Active
Activity [4]: Not Active
Activity [5]: Not Active
Activity [6]: Not Active

O=C1CC(Sc2nnc(-c3ccccc3)[nH]2)C(=O)N1c1ccc(Oc2ccccc2)cc1 (stereo unspecified)
Activity [1]: Active
Activity [2]: Active
Activity [3]: Not Active
Activity [4]: Not Active
Activity [5]: Not Active
Activity [6]: Not Active

COc1ccc(N2C(=O)CC(Sc3nnc(-c4ccccc4)o3)C2=O)cc1 (stereo unspecified)
Activity [1]: Active
Activity [2]: Active
Activity [3]: Not Active
Activity [4]: Not Active
Activity [5]: Not Active
Activity [6]: Not Active
